{"source": "ChEMBL document CHEMBL2176901", "about": "“Pyrrolo[3,4-h]quinolinones a new class of photochemotherapeutic agents” (Bioorg Med Chem, 2011)", "key": {"MCF7 [1]": {"test_system": "MCF7", "assay": "Phototoxicity in 2.5 J/cm'2 UV-A irradiated human MCF7 cells assessed as cell viability after 72 hrs by MTT assay in presence of radical scavenger NaN3", "format": "functional, cell-based", "how_it_was_run": "(§1)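 MCF-7 cells given compound plus scavenger in HBSS, 30 min at 37 °C, then UV-A (2.5 J/cm², 365 nm lamp). Medium replaced; viability by MTT after 72 h. Means ± SEM of at least three independent experiments.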"}, "Jurkat [2]": {"test_system": "Jurkat", "assay": "Induction of apoptosis in 3.75 J/cm'2 UV-A irradiated human Jurkat cells assessed as late apoptotic cells at 5 uM after 24 hrs by Annexin-V-FITC and propidium iodide based flow cytometry (reference value: 2.9 %)", "format": "functional"}, "Jurkat [3]": {"test_system": "Jurkat", "assay": "Induction of apoptosis in UV-A irradiated human Jurkat cells assessed as increase in number of damaged lysosomes after 6 to 24 hrs by acridine orange- based flow cytometry", "format": "functional, cell-based", "how_it_was_run": "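Lysosomal stability in Jurkat cells 6, 12 and 24 h after UV-A (2.5 J/cm²) with compound. Cells resuspended in RPMI-1640 with 1 µM acridine orange; flow cytometry, excitation 488 nm, emission in FL3. Mean ± SEM of three experiments.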"}, "[4]": {"assay": "Photodegradation of the compound in DMSO assessed as formation of photoproducts at 20 uM at 1.3 to 14.1 J/cm'2 UV-A irradiation", "format": "physicochemical", "how_it_was_run": "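Compound solutions at 20 μM in DMSO exposed to increasing UV-A doses (HPW 125 lamps, mainly 365 nm, 4.0 mW cm⁻²). Absorption spectra recorded after each dose; isosbestic points noted.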"}, "Jurkat [5]": {"test_system": "Jurkat", "assay": "Cell cycle arrest in UV-A irradiated human Jurkat cells assessed as accumulation at G2/M phase at 5 uM after 24 hrs by propidium iodide based flow cytometry (reference value: 10.3 %)", "format": "functional", "how_it_was_run": "(§2)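 Exponentially growing Jurkat cells (5×10^5) irradiated with UV-A (365 nm lamp, 2.5 J/cm²) in presence of compound. After 24 h: fixed in ice-cold 70% ethanol, lysed with RNAse A, stained with PI (10 µg/ml), analysed by flow cytometry. Phases calculated on living cells; subG1 is hypodiploid DNA peak.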"}, "Jurkat [6]": {"test_system": "Jurkat", "assay": "Cell cycle arrest in UV-A irradiated human Jurkat cells assessed as accumulation at G2/M phase at 10 uM after 24 hrs by propidium iodide based flow cytometry (reference value: 10.3 %)", "format": "functional", "how_it_was_run": "as §2"}, "Nucleic Acid [7]": {"test_system": "Nucleic Acid", "assay": "Binding affinity to salmon testes DNA at 10 uM by fluorescence titration", "format": "nucleic-acid assay", "settings": "Salmonidae", "how_it_was_run": "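Fluorimetric titration of compound (10 μM) with increasing stDNA (0 to 100 μM) in 10 mM phosphate buffer pH 7.2; quenching of compound fluorescence monitored.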"}, "LoVo [8]": {"test_system": "LoVo", "assay": "Phototoxicity in 3.75 J/cm'2 UV-A irradiated human LoVo cells after 72 hrs by MTT assay", "format": "functional, cell-based", "settings": "light or radiation study", "how_it_was_run": "(§3)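 Seeded at 5 × 10³ cells/well with 10% FBS: MCF-7 and NCTC-2544 in DMEM, LoVo in Ham's F12. Pre-incubated 18 h at 37 °C, 5% CO2. Compound (DMSO stock diluted in HBSS pH 7.2) was applied for 30 min at 37 °C, then UV-A irradiation (mainly 365 nm, 4.0 mW/cm²). Medium was restored for 72 h before MTT. IC50 is the mean ± SEM of three experiences.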"}, "Jurkat [9]": {"test_system": "Jurkat", "assay": "Induction of lipid peroxidation in 2.5 J/cm'2 UV-A irradiated human Jurkat cells assessed as increase in TBARS formation after 24 hrs by thiobarbituric acid assay", "format": "functional, cell-based", "how_it_was_run": "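Lipid peroxidation measured as MDA–thiobarbituric acid adducts, with BHT added to samples; calibrated to a 1,1,3,3-tetraethoxypropane standard curve; protein by Peterson method.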"}, "HL-60": {"test_system": "HL-60", "assay": "Phototoxicity in 2.5 J/cm'2 UV-A irradiated human HL60 cells after 72 hrs by MTT assay", "format": "functional, cell-based", "settings": "HL-60, light or radiation study", "how_it_was_run": "(§4)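 HL-60 and Jurkat (8×10³/well, RPMI-1640) and MCF-7, LoVo, NCTC-2544 (5×10³/well; DMEM or Ham's F12) preincubated 18 h at 37 °C, 5% CO₂. Compound in DMSO diluted in HBSS pH 7.2, 30 min at 37 °C, then UV-A at 2.5 or 3.75 J/cm². Medium replaced, 72 h incubation, MTT read-out. IC50 as mean ± SEM of three experiments.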"}, "Jurkat [10]": {"test_system": "Jurkat", "assay": "Induction of apoptosis in 3.75 J/cm'2 UV-A irradiated human Jurkat cells assessed as early apoptotic cells at 10 uM after 24 hrs by Annexin-V-FITC and propidium iodide based flow cytometry (reference value: 1.9 %)", "format": "functional"}, "MCF7 [11]": {"test_system": "MCF7", "assay": "Phototoxicity in 2.5 J/cm'2 UV-A irradiated human MCF7 cells assessed as cell viability after 72 hrs by MTT assay in presence of radical scavenger GSH", "format": "functional, cell-based", "how_it_was_run": "as §1"}, "Nucleic Acid [12]": {"test_system": "Nucleic Acid", "assay": "Induction of photo-induced supercoiled Escherichia coli pBR322 DNA damage at drug:DNA ratio of 1:3 by agarose gel electrophoresis in presence of mannitol", "format": "nucleic-acid assay", "how_it_was_run": "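Supercoiled pBR322 (100 ng) in 10 mM phosphate buffer pH 7.2 irradiated with UV-A (3.75 J/cm²) at [DNA]/[drug] 1/3, with additives, under nitrogen or in deuterated buffer as stated. Aliquots then incubated at 37 °C with Fpg or Endo III. Run on 1% agarose in TAE, 80 V for 2 h, stained with ethidium bromide; Form I/II fractions from band densitometry.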"}, "[13]": {"assay": "Phototoxicity in 3.75 J/cm'2 UV-A irradiated human NCTC-2544 cells after 72 hrs by MTT assay", "format": "functional, cell-based", "settings": "NCTC-2544, light or radiation study", "how_it_was_run": "as §3"}, "[14]": {"assay": "Drug uptake in lysosome of human NCTC-2544 cells at 10 uM after 2 hrs by fluorescence microphotography", "format": "ADME, cell-based", "settings": "nctc-2544, 2 h", "how_it_was_run": "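NCTC-2544 cells attached in Petri dishes, given compound at 10 μM for 2 h, washed with HBSS. Then 30 min with Rhodamine 123 (mitochondria), LysoTracker RED, CellMask Orange (plasma membrane) or ER-Tracker. Blue compound fluorescence overlaid on probe images by video-confocal microscopy.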"}, "LoVo [15]": {"test_system": "LoVo", "assay": "Phototoxicity in 2.5 J/cm'2 UV-A irradiated human LoVo cells after 72 hrs by MTT assay", "format": "functional, cell-based", "settings": "light or radiation study", "how_it_was_run": "as §4"}, "Jurkat [16]": {"test_system": "Jurkat", "assay": "Induction of apoptosis in 3.75 J/cm'2 UV-A irradiated human Jurkat cells assessed as late apoptotic cells at 10 uM after 24 hrs by Annexin-V-FITC and propidium iodide based flow cytometry (reference value: 2.9 %)", "format": "functional"}, "MCF7 [17]": {"test_system": "MCF7", "assay": "Phototoxicity in 3.75 J/cm'2 UV-A irradiated human MCF7 cells after 72 hrs by MTT assay", "format": "functional, cell-based", "settings": "MCF7, light or radiation study", "how_it_was_run": "as §3"}, "MCF7 [18]": {"test_system": "MCF7", "assay": "Phototoxicity in 2.5 J/cm'2 UV-A irradiated human MCF7 cells assessed as cell viability after 72 hrs by MTT assay in presence of radical scavenger BHA", "format": "functional, cell-based", "how_it_was_run": "as §1"}, "Jurkat [19]": {"test_system": "Jurkat", "assay": "Induction of apoptosis in 3.75 J/cm'2 UV-A irradiated human Jurkat cells assessed as viable cells at 5 uM after 24 hrs by Annexin-V-FITC and propidium iodide based flow cytometry (reference value: 91 %)", "format": "functional", "settings": "light or radiation study, read-out: Activity"}, "Nucleic Acid [20]": {"test_system": "Nucleic Acid", "assay": "Binding affinity to salmon testes DNA at drug/DNA ratio of 0.02 by linear dichroism analysis", "format": "nucleic-acid assay", "settings": "Salmonidae", "how_it_was_run": "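Flow linear dichroism in 10 mM phosphate buffer pH 7.2. Samples oriented in a rotating cylindrical cuvette (0.14 cm path, 800 rpm) at several drug/DNA ratios.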"}}, "note": "Activity calls are given as the source filed them. No cut-off for these calls is given here."}
{"smiles": "CCOC(=O)c1c2c(c(C)n1C)-c1c(cc(S(=O)(=O)c3ccccc3)c(=O)n1C)CC2", "values": [{"measurement": "Activity", "setting": "MCF7 [1]", "value": "inactive"}, {"measurement": "Activity", "setting": "Jurkat [2]", "value": 11, "unit": "%"}, {"measurement": "Activity", "setting": "Jurkat [3]", "value": "Active"}, {"measurement": "Stability", "setting": "[4]", "value": "Unstable"}, {"measurement": "Activity", "setting": "Jurkat [5]", "value": 4.2, "unit": "%"}, {"measurement": "Activity", "setting": "Jurkat [6]", "value": 5.3, "unit": "%"}, {"measurement": "Activity", "setting": "Nucleic Acid [7]", "value": "inactive"}, {"measurement": "IC50", "setting": "LoVo [8]", "value": 400, "unit": "nM"}, {"measurement": "Activity", "setting": "Jurkat [9]", "value": "Dose-dependent effect"}, {"measurement": "IC50", "setting": "HL-60", "value": 1200, "unit": "nM"}, {"measurement": "Activity", "setting": "Jurkat [10]", "value": 23.9, "unit": "%"}, {"measurement": "Activity", "setting": "MCF7 [11]", "value": "inactive"}, {"measurement": "Activity", "setting": "Nucleic Acid [12]", "value": "inactive"}, {"measurement": "IC50", "setting": "[13]", "value": 1300, "unit": "nM"}, {"measurement": "Drug uptake", "setting": "[14]", "value": "Active"}, {"measurement": "IC50", "setting": "LoVo [15]", "value": 700, "unit": "nM"}, {"measurement": "Activity", "setting": "Jurkat [16]", "value": 21.4, "unit": "%"}, {"measurement": "IC50", "setting": "MCF7 [17]", "value": 1300, "unit": "nM"}, {"measurement": "Activity", "setting": "MCF7 [18]", "value": "inactive"}, {"measurement": "viability at 5 µM", "setting": "Jurkat [19]", "value": 70.1, "unit": "%"}, {"measurement": "Activity", "setting": "Nucleic Acid [20]", "value": "inactive"}]}
